Results taken from BindingDB's records for doi:10.1021/jm00108a037 (Katholieke Universiteit Leuven, 1991).

Experiments:
[1] = biological target: T1, Acyl-protein thioesterase 1 (Rattus norvegicus, UniProt P70470); assay: ChEBML_100186
Description: in vitro inhibitory activity against Lysosomal phospholipase A1 consisting of negatively charged liposomes and lysosomal extracts. p<0.05

[2] = biological target: T1, Acyl-protein thioesterase 1; assay: in vitro inhibitory activity against Lysosomal phospholipase A1 consisting of negatively charged liposomes and lysosomal extracts.
Procedure, shortened: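 Lysosomal phospholipase activity measured on labeled phosphatidylcholine incorporated into negatively charged liposomes, read as release of labeled lysophosphatidylcholine.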

T1 sequence (P70470 whole entry): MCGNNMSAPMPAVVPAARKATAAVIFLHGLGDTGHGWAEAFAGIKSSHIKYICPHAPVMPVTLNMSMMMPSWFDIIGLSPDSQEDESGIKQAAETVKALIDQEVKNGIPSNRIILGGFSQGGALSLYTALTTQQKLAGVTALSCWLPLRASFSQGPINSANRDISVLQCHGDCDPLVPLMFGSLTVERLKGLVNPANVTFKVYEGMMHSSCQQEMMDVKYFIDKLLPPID

Structure (SMILES) | IC50 [1] [µM] | IC50 [2] [µM]
NCC1OC(OC2C(N)CC(N)(CO)C(OC3OC(CO)C(O)C(N)C3O)C2O)C(N)C(O)C1O (centres undefined) | 79 | 
[N-]=[N+]=NCC1OC(OC2C(O)C(OC3OC(CN)C(O)C(O)C3N)C(N)CC2(N)CO)C(O)C(N)C1O (centres undefined) | 95 | 
NCC1OC(OC2C(N)CC(N)(CO)C(OC3OC(CCl)C(O)C(N)C3O)C2O)C(N)C(O)C1O (centres undefined) |  | 105
CC(=O)NCC1OC(OC2C(O)C(OC3OC(CN)C(O)C(O)C3N)C(N)CC2(N)CO)C(O)C(N)C1O (centres undefined) |  | 119
